The results in this text go back to ChEMBL document CHEMBL1153730, “Bioactive constituents of the stem bark of Beilschmiedia zenkeri” (J Nat Prod, 2009).

One assay has as its system Pseudomonas agarici. The experiment in a line: Antibacterial activity against Pseudomonas agarici by agar well diffusion method. It counts as functional. In a few lines:
(§1)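 Agar well diffusion on pure compounds, with the value reported as MIC. Ampicillin was the positive control for B. subtilis and gentamicin for P. agarici.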

The subject of another assay is Streptococcus minor. The experiment in a line: Antibacterial activity against Streptococcus minor by agar well diffusion method. It counts as functional. Summed up:
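Agar well diffusion run on extracts and pure compounds, following earlier reports. Ampicillin served as the positive control for this strain. Activity was reported as MIC (µM).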

For another assay, the system named is Bacillus subtilis. The experiment in a line: Antibacterial activity against Bacillus subtilis by agar well diffusion method. It counts as functional. Summed up:
as §1

In the next assay the test system is Plasmodium falciparum. Put plainly: Antiplasmodial activity against chloroquine-resistant Plasmodium falciparum W2 rings after 48 hrs by FACS analysis. It counts as functional, organism-based. The note with it: W2, 48 h.

≈ marks a conversion by molar mass, not a printed value. Calls of active or inactive are those of the source. The rule behind the calls is not given here.

As for `O=C(/C=C/c1ccccc1)NCCc1ccc2c(c1)OCO2`, the outcome in the assay with Pseudomonas agarici, in the assay on Streptococcus minor and in the assay with Bacillus subtilis was inactive.
For the compound `CC(C)CNC(=O)/C=C/C=C/CCCCCC/C=C/c1ccc2c(c1)OCO2` [GUINEENSINE], the MIC with Pseudomonas agarici was 81.5 µM (≈ 31.3 µg/mL); in the assay on Bacillus subtilis, 163 µM (≈ 62.5 µg/mL). The same compound had an IC50 in the assay on Plasmodium falciparum of 3.7 µM. In the assay on Streptococcus minor, the result was inactive.
In the case of `COc1cc(O)c2c(c1OC)OC(c1ccccc1)CC2=O` (stereo not given), the outcome with Pseudomonas agarici, in the assay on Streptococcus minor and in the assay on Bacillus subtilis was inactive. The compound also returned an IC50 in the assay on Plasmodium falciparum of 9.3 µM.
`C=C(C)[C@@H]1CC[C@]2(C(=O)O)CC[C@]3(C)[C@H](CC[C@@H]4[C@@]5(C)CC[C@H](O)C(C)(C)[C@@H]5CC[C@]43C)[C@@H]12` [BETULINIC ACID]: the outcome in the assay with Pseudomonas agarici, in the assay with Streptococcus minor and in the assay on Bacillus subtilis was inactive. The IC50 in the assay on Plasmodium falciparum was 5.2 µM.
`CCCCCCCCCCCCCCC(=O)OC[C@@H](O)CO`: the result in the assay on Pseudomonas agarici, in the assay on Streptococcus minor and in the assay on Bacillus subtilis was inactive.
Take `COc1cc2c(c(OC)c1OC)[C@H](OC)C[C@@H](c1ccccc1)O2`: the result with Pseudomonas agarici, in the assay with Streptococcus minor and in the assay with Bacillus subtilis was inactive.
Take `COc1cc2c(c(O)c1OC)[C@H](O[C@@H]1C[C@@H](c3ccccc3)Oc3cc(OC)c(OC)c(OC)c31)C[C@@H](c1ccccc1)O2` [BEILSCHMIEFLAVONOID B]: the outcome with Pseudomonas agarici and in the assay with Bacillus subtilis was inactive. In the assay on Streptococcus minor, this compound gave an MIC of 198 µM (≈ 119 µg/mL).
`COc1cc2c(c(OC)c1OC)[C@H](O[C@@H]1C[C@@H](c3ccccc3)Oc3cc(OC)c(OC)c(OC)c31)C[C@@H](c1ccccc1)O2`: the result with Pseudomonas agarici, in the assay on Streptococcus minor and with Bacillus subtilis was inactive.
`COc1cc2c(c(OC)c1OC)[C@H](O)C[C@@H](c1ccccc1)O2`: the outcome with Pseudomonas agarici, with Streptococcus minor and with Bacillus subtilis was inactive.
